Measurements from ChEMBL document CHEMBL4033790, “Design and Synthesis of Novel Deuterated Ligands Functionally Selective for the γ-Aminobutyric Acid Type A Receptor (GABAAR) α6 Subtype with Improved Metabolic Stability and Enhanced Bioavailability” (J Med Chem, 2018).
In brackets after ≈: the same amount, converted by molar mass. Activity calls are given as the source filed them. No cut-off for these calls is given here.

How the values were obtained:
[1] = Drug level in mouse liver microsomes treated with 7-Bromo-2-(4-methoxy-d3-phenyl)-2,5-dihydro-3H-pyrazolo[4,3-c]quinolin-3-one after 60 mins by LC-MS analysis; format: ADME; conditions: 1 h
[2] = Drug level in human liver microsomes treated with 7-Bromo-2-(4-methoxy-d3-phenyl)-2,5-dihydro-3H-pyrazolo[4,3-c]quinolin-3-one after 60 mins by LC-MS analysis; format: ADME; conditions: 1 h
[3] = Metabolic stability in human liver microsomes assessed as parent compound remaining at 10 uM after 60 mins by LC-MS analysis; format: ADME, microsome; conditions: read-out: Stability
In short: (§1)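 The 60 min samples of the microsomal incubation (10 μM compound, human or mouse liver microsomes at 0.5 mg/mL, NADPH regenerating system, 37 °C) were analysed by LC-MS. Detection used SIM mode with dual ESI/APCI ionization, calibrated to the retention times and masses of the parent and its O-demethylated metabolites. Peak intensities were measured.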

[4] = Metabolic stability in mouse liver microsomes assessed as parent compound remaining at 10 uM after 60 mins by LC-MS analysis; format: ADME, microsome; conditions: read-out: Stability; in short: as §1
[5] = Aqueous solubility of the compound in DI water at pH 7 after 2 hrs by LC-MS analysis; format: physicochemical; conditions: buffer, pH 7, 2 h
In short: (§2)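 10 mg compound dissolved in 2 mL DMAC; 10 μL of this added to 2 mL DI water (pH 7, sonicated) or 2 mL 0.01 M aq HCl (pH 2), held 2 h at 37 °C. Filtered through 0.45 micron filter, then quantified by LC-MS in SIM mode against calibration curves of standards in DMAC (n = 5); n=3.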

[6] = Solubility of the compound in 0.01M HCl at pH 2 after 2 hrs by LC-MS analysis; format: physicochemical; conditions: buffer, pH 2, 2 h; in short: as §2
[7] = molecular target: Muscarinic acetylcholine receptor M4 (Homo sapiens) (UniProt P08173); experiment: Displacement of [3H]-QNB from human recombinant M4 receptor expressed in HEK293 cells at 10 uM after 60 to 90 mins by scintillation counting; format: cell-based
Sequence of Muscarinic acetylcholine receptor M4 (Homo sapiens) (P08173 whole entry): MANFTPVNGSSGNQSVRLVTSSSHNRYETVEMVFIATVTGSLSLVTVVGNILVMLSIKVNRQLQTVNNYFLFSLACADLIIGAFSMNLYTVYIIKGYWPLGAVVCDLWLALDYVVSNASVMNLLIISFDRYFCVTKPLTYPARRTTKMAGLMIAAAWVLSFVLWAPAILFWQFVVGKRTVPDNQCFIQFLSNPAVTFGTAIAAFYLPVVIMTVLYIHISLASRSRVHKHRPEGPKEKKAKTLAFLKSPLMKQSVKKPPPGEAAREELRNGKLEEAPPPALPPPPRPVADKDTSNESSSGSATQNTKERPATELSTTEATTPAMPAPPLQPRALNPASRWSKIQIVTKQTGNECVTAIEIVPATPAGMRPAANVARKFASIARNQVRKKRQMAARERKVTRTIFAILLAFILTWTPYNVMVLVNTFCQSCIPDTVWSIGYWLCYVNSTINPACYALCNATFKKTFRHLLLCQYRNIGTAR
In short: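 Primary single-concentration radioligand displacement screen run by the NIMH Psychoactive Drug Screening Program across a 46-target panel that includes hERG. The read-out is percent inhibition of specific radioligand binding. Any compound displacing more than 50% of radioligand went on to secondary binding assays to determine Ki.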

[8] = tested on: Mus musculus; experiment: Neurotoxicity in Swiss Webster mouse assessed as induction of motor impairment at 40 mg/kg administered via oral gavage measured after 10 to 60 mins by rotarod method; format: toxicity, organism-based; conditions: in vivo
In short: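 Female mice were given a single oral gavage dose of 40 mg/kg, either in 50% PBS/40% propylene glycol/10% DMSO or, for poorly soluble compounds, in 2% polyethylene glycol plus 2.5% hydroxymethyl cellulose. Rotarod performance was tested 10, 30 and 60 min after dosing, with diazepam 5 mg/kg as positive control.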

[9] = molecular target: GABA-A receptor; alpha-6/beta-3/gamma-2 (Homo sapiens) (UniProt P18507+P28472+Q16445); experiment: Positive allosteric modulation of GABA-A receptor alpha6beta3gamma2 (unknown origin) expressed in Xenopus laevis oocytes assessed as potentiation of EC3 GABA induced currents up to 10 uM at -60 mV holding potential by electrophysiological method; format: cell-based; conditions: tested as the 2H-labelled form
In short: (§3)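 Stage 5–6 defolliculated Xenopus oocytes were injected with 2.5 ng total mRNA per oocyte: α1, α2, α3 or α5 with β3 and γ2 at 1:1:5, and α4 or α6 with β3 and γ2 at 3:1:5. Oocytes were kept ≥36 h at 18 °C in NDE medium before recording. Compounds were co-applied with GABA titrated to EC3-5 for each oocyte. Curves were fitted with the Hill equation; mean ± SEM from ≥3 oocytes across two batches.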

[10] = molecular target: GABA-A receptor; alpha-1/beta-3/gamma-2 (Homo sapiens) (UniProt P14867+P18507+P28472); experiment: Positive allosteric modulation of GABA-A receptor alpha1beta3gamma2 (unknown origin) expressed in Xenopus laevis oocytes assessed as potentiation of EC3 GABA induced currents up to 100 uM at -60 mV holding potential by electrophysiological method relative to GABA; format: cell-based; conditions: tested as the 2H-labelled form; in short: as §3
[11] = molecular target: GABA-A receptor; alpha-2/beta-3/gamma-2 (Homo sapiens) (UniProt P18507+P28472+P47869); experiment: Positive allosteric modulation of GABA-A receptor alpha2beta3gamma2 (unknown origin) expressed in Xenopus laevis oocytes assessed as potentiation of EC3 GABA induced currents up to 100 uM at -60 mV holding potential by electrophysiological method relative to GABA; format: cell-based; conditions: tested as the 2H-labelled form; in short: as §3
[12] = molecular target: GABA-A receptor; alpha-3/beta-3/gamma-2 (Homo sapiens) (UniProt P18507+P28472+P34903); experiment: Positive allosteric modulation of GABA-A receptor alpha3beta3gamma2 (unknown origin) expressed in Xenopus laevis oocytes assessed as potentiation of EC3 GABA induced currents up to 100 uM at -60 mV holding potential by electrophysiological method relative to GABA; format: cell-based; conditions: tested as the 2H-labelled form; in short: as §3
[13] = molecular target: GABA A receptor alpha-4/beta-3/gamma-2 (Homo sapiens) (UniProt P18507+P28472+P48169); experiment: Positive allosteric modulation of GABA-A receptor alpha4beta3gamma2 (unknown origin) expressed in Xenopus laevis oocytes assessed as potentiation of EC3 GABA induced currents up to 100 uM at -60 mV holding potential by electrophysiological method relative to GABA; format: cell-based; conditions: tested as the 2H-labelled form; in short: as §3
[14] = molecular target: GABA-A receptor; alpha-5/beta-3/gamma-2 (Homo sapiens) (UniProt P18507+P28472+P31644); experiment: Positive allosteric modulation of GABA-A receptor alpha5beta3gamma2 (unknown origin) expressed in Xenopus laevis oocytes assessed as potentiation of EC3 GABA induced currents up to 100 uM at -60 mV holding potential by electrophysiological method relative to GABA; format: cell-based; conditions: tested as the 2H-labelled form; in short: as §3
[15] = molecular target: Voltage-gated inwardly rectifying potassium channel KCNH2 (Homo sapiens, UniProt Q12809); experiment: Displacement of [3H]-dofetilide from human ERG expressed in HEK cell membranes at >10 uM after 60 to 90 mins by scintillation counting
Sequence of Voltage-gated inwardly rectifying potassium channel KCNH2 (Q12809 whole entry): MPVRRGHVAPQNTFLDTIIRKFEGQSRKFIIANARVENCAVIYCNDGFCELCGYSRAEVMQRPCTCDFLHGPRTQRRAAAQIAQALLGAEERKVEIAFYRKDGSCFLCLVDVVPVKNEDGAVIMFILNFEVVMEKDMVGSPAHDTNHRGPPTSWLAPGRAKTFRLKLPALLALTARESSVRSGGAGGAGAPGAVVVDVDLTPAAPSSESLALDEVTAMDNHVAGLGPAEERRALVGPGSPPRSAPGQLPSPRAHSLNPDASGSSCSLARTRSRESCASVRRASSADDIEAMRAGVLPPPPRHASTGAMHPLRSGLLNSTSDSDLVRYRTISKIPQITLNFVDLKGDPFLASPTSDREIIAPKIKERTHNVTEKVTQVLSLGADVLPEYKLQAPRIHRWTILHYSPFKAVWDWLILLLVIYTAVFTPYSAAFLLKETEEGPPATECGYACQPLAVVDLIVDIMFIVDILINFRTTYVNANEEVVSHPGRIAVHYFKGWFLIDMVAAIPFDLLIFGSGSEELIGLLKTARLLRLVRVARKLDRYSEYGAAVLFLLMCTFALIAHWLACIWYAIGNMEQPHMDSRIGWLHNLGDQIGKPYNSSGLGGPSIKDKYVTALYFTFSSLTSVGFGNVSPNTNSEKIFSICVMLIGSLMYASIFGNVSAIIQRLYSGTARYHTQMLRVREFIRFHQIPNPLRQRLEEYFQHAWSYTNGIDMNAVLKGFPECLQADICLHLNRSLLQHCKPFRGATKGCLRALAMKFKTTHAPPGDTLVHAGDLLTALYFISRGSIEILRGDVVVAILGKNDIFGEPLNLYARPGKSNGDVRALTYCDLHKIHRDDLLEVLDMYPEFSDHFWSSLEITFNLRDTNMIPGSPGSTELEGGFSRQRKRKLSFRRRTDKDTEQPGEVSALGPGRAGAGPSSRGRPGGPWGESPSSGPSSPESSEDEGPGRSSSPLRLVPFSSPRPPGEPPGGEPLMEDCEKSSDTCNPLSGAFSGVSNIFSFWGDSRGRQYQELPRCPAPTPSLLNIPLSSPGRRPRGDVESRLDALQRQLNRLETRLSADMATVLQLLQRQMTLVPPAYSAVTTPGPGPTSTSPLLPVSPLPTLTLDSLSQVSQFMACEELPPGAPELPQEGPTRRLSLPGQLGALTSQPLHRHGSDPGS

[16] = tested on: Liver; experiment: Half life in human liver microsomes at 10 uM by LC-MS/MS analysis; format: ADME, microsome
In short: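 Compound at 10 μM final was preincubated 5 min at 37 °C with NADPH regenerating system in phosphate buffer, pH 7.4. Human or mouse liver microsomes (0.5 mg/mL protein) were added to start the reaction. Samples were taken at 0 (no microsomes) and 10–60 min and measured by LC-MS/MS against an internal standard. Half-life = 0.693/k, with k the slope of ln peak-area ratio versus time. Three experiments, each in duplicate.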

[17] = Drug metabolism in human liver microsomes assessed as CYP450 mediated-O-demethylated 7-hydroxy-2-(4-hydroxyphenyl)-2H-pyrazolo[4,3-c]quinolin-3(5H)-one metabolite formation after 60 mins by LC-MS analysis; format: ADME; conditions: 1 h
In short: (§4)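 The 60-min samples from the human or mouse liver microsome incubations (10 µM compound, 0.5 mg/mL protein, NADPH regenerating system, 37 °C, pH 7.4) were run on LC-MS in SIM mode with dual ESI/APCI ionization. The method was calibrated to each component's retention time and mass, and the peak intensities of the parent and O-demethylated metabolites were measured.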

[18] = Drug metabolism in mouse liver microsomes assessed as CYP450 mediated-O-demethylated 7-hydroxy-2-(4-hydroxyphenyl)-2H-pyrazolo[4,3-c]quinolin-3(5H)-one metabolite formation after 60 mins by LC-MS analysis; format: ADME; conditions: 1 h; in short: as §4
[19] = Drug metabolism in human liver microsomes assessed as CYP450 mediated-O-demethylated 2-(4-hydroxyphenyl)-7-(trideuteriomethoxy)-5H-pyrazolo[4,3-c]quinolin-3-one metabolite formation after 60 mins by LC-MS analysis; format: ADME; conditions: 1 h; in short: as §4
[20] = Drug metabolism in human liver microsomes assessed as CYP450 mediated-O-demethylated 7-hydroxy-2-(4-methoxyphenyl)-2H-pyrazolo[4,3-c]quinolin-3(5H)-one metabolite formation after 60 mins by LC-MS analysis; format: ADME; conditions: 1 h; in short: as §4
[21] = Drug metabolism in mouse liver microsomes assessed as CYP450 mediated-O-demethylated 2-(4-hydroxyphenyl)-7-(trideuteriomethoxy)-5H-pyrazolo[4,3-c]quinolin-3-one metabolite formation after 60 mins by LC-MS analysis; format: ADME; conditions: 1 h; in short: as §4
[22] = Drug metabolism in mouse liver microsomes assessed as CYP450 mediated-O-demethylated 7-hydroxy-2-(4-methoxyphenyl)-2H-pyrazolo[4,3-c]quinolin-3(5H)-one metabolite formation after 60 mins by LC-MS analysis; format: ADME; conditions: 1 h; in short: as §4
[23] = tested on: HEK-293T; experiment: Cytotoxicity against HEK293T cells assessed as reduction in cell viability up to 400 uM after 48 hrs by CellTiter-Glo assay; format: cell-based; conditions: human
In short: (§5)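 HEK293T and HepG2 cells grown in high-glucose DMEM with non-essential amino acids, 10 mM HEPES, penicillin/streptomycin and 10% heat-inactivated FBS. Cells were harvested with trypsin and plated; compound was pin-transferred 3 h later. Incubation was 48 h, then CellTiter-Glo luminescence was read. Controls were DMSO (negative) and a cytotoxic aminoketone (positive). Quadruplicates, three independent runs, normalized to controls, nonlinear regression.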

[24] = tested on: HepG2; experiment: Cytotoxicity against human HepG2 cells assessed as reduction in cell viability up to 400 uM after 48 hrs by CellTiter-Glo assay; format: cell-based; conditions: hepg2, 48 h; in short: as §5
[25] = Cmax in Wistar rat plasma at 10 mg/kg, ip administered as single dose measured at 5 to 720 mins post dose by HPLC-MS/MS analysis; format: ADME, organism-based; design: dose 10 mg/kg, route intraperitoneal
In short: (§6)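 Male Wistar rats (250-350 g) given a single 10 mg/kg i.p. dose of a 5 mg/ml suspension in 85% distilled water, 14% propylene glycol, 1% Tween 80. Three rats per time point (5, 20, 60, 180, 720 min). Blood and brain were collected after sacrifice. Drug was recovered by solid phase extraction and quantified by HPLC-MS/MS.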

[26] = Tmax in Wistar rat plasma at 10 mg/kg, ip administered as single dose by HPLC-MS/MS analysis; format: ADME, organism-based
In short: (§7)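 Male Wistar rats (250–350 g) received a single i.p. dose of 10 mg/kg as a 5 mg/ml suspension in 85% water, 14% propylene glycol and 1% Tween 80. Three rats per time point were sacrificed at 5, 20, 60, 180 and 720 min for plasma and brain. Samples were cleaned up by solid-phase extraction and quantified by HPLC-MS/MS.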

[27] = AUC (0 to 12 hrs) in Wistar rat plasma at 10 mg/kg, ip administered as single dose by HPLC-MS/MS analysis; format: ADME, organism-based; design: time < 12 hr, dose 10 mg/kg, route intraperitoneal
[28] = Terminal elimination half-life in Wistar rat plasma at 10 mg/kg, ip administered as single dose by HPLC-MS/MS analysis; format: ADME, organism-based; conditions: read-out: beta t1/2 (converted); in short: as §7
[29] = Cmax in Wistar rat brain at 10 mg/kg, ip administered as single dose measured at 5 to 720 mins post dose by HPLC-MS/MS analysis; format: ADME, organism-based; design: dose 10 mg/kg, route intraperitoneal; in short: as §6
[30] = Tmax in Wistar rat brain at 10 mg/kg, ip administered as single dose by HPLC-MS/MS analysis; format: ADME, organism-based; in short: as §7
[31] = tested on: Brain; experiment: AUC (0 to 12 hrs) in Wistar rat brain at 10 mg/kg, ip administered as single dose by HPLC-MS/MS analysis; format: ADME, organism-based; design: dose 10 mg/kg, time < 12 hr, route intraperitoneal; conditions: in vivo
[32] = Terminal elimination half-life in Wistar rat brain at 10 mg/kg, ip administered as single dose by HPLC-MS/MS analysis; format: ADME, organism-based; conditions: read-out: beta t1/2 (converted); in short: as §7
[33] = Ratio of brain AUC (0 to t) to plasma AUC (0 to t), Kp of the compound in Wistar rat at 10 mg/kg, ip administered as single dose by HPLC-MS/MS analysis; format: ADME, organism-based

## O=c1c2c[nH]c3cc(Br)ccc3c-2nn1-c1ccc(O)cc1
[1]
  Drug metabolism: Metabolite_Detected
[2]
  Drug metabolism: Metabolite_Detected

## COc1ccc2c3nn(-c4ccc(OC)nc4)c(=O)c-3c[nH]c2c1
[3]
  remaining at 1 h, 10 µM: 92.8%
[4]
  remaining at 1 h, 10 µM: 74.8%
[5]
  solubility: 67.2 µM (≈ 21.7 µg/mL)
[6]
  solubility: 115.4 µM (≈ 37.2 µg/mL)
[7]
  inhibition: Active
[8]
  Activity: Non-Toxic
[9]
  Activity: Active
[10]
  Activity: inactive
[11]
  Activity: inactive
[12]
  Activity: inactive
[13]
  Activity: inactive
[14]
  Activity: inactive
[15]
  inhibition (INH): Not Active

## [2H]C([2H])([2H])Oc1ccc2c3nn(-c4ccc(OC)cc4)c(=O)c-3c[nH]c2c1
[16]
  t1/2: 11.1 h
[3]
  remaining at 1 h, 10 µM: 92%
[4]
  remaining at 1 h, 10 µM: 93.2%
[17]
  Drug metabolism: Metabolite_Detected
[18]
  Drug metabolism: Metabolite_Detected
[19]
  Drug metabolism: Metabolite_Detected
[20]
  Drug metabolism: Metabolite_Detected
[21]
  Drug metabolism: Metabolite_Detected
[22]
  Drug metabolism: Metabolite_Detected
[23]
  Activity: Non-Toxic
[24]
  Activity: Non-Toxic
[8]
  Activity: Non-Toxic
[25]
  Cmax: 3740 ng/mL
[26]
  Tmax: 1.67 h
[27]
  AUC(0-t) at 12 h: 25300 ng·h/mL
[28]
  half-life: 2.46 h
[29]
  Cmax: 657 ng/g
[30]
  Tmax: 2.11 h
[31]
  AUC: 4125.92 ng·h/g
[32]
  half-life: 2.6 h
[33]
  Kp: 0.16
[15]
  inhibition (INH): Not Active
